Measured values of several laboratories.
Protocols differ between the studies behind these lines.
Target: Protein kinase C gamma type (PRKCG, Homo sapiens, UniProt P05129)

`Cc1cc(NC(=O)c2cccc3cc(-c4cccc5[nH]nc(N)c45)ccc23)ccc1F` has an activity vs control of 92% (enzyme activity, inhibitor; 0.1 µM).
With `COc1cc(/C=C/C(=O)CC(=O)/C=C/c2ccc(O)c(OC)c2)ccc1O` the activity vs control was 85% (enzyme activity, inhibitor; 1 µM).
`FC(F)(F)Oc1cccc(-c2cnc3ccc(-c4ccncc4)nn23)c1` gave an activity vs control of 96% (enzyme activity, inhibitor, radiometric; 1 µM).
For `CC/C(=N\NC(=O)NCc1cccc(O)c1)c1ccc(O)c(C)c1O`, the inhibition was 3.6% (enzyme activity, inhibitor; 0.1 µM).
`Cc1ccc(-n2nc(C(C)(C)C)cc2NC(=O)Nc2ccc(OCCN3CCOCC3)c3ccccc23)cc1` has an inhibition of 7% (enzyme activity, inhibitor; 10 µM).
With `CC(C)(C)c1nc(-c2cccc(NS(=O)(=O)c3c(F)cccc3F)c2F)c(-c2ccnc(N)n2)s1` the remaining activity was 102% (enzyme activity, inhibitor, radiometric; 1 µM).
`COc1cc(Nc2cnc(C#N)c(O[C@H](C)CN(C)C)n2)ncc1-c1cnn(C)c1` gave a remaining activity of 90% (enzyme activity, inhibitor, radiometric; 1 µM).
The remaining activity of `O=C(Nc1cnn(-c2csc(C(=O)NC3COC3)c2)c1)Nc1ccccc1Cl` is reported as 98% (enzyme activity, inhibitor; 5 µM).
`Cc1ccc(NC(=O)c2ccc(C)c(C(F)(F)F)c2)cc1C#Cc1nn(C2CCC(O)CC2)c2ncnc(N)c12` (stereo not shown) has a remaining signal of 90% (cell-free assay; 10 µM).
With `COc1cc2ncnc(Nc3ccc(Oc4ccccc4)c(C)c3C)c2cc1OC` the inhibition was 1% (enzyme activity, inhibitor; 1 µM).
`N#CCCc1ccc2c(c1)-c1[nH]c3ccc([N+](=O)[O-])cc3c1CC(=O)N2` has a remaining signal of 93.3% (cell-free assay; 0.5 µM).
For `CCOc1cc(-c2nncn2C)ccc1Nc1ncc2cc(C)nc(NCC(C)(C)C)c2n1`, the inhibition was < 15% (enzyme activity, inhibitor, FRET; 1 µM).
With `CCN(CC)CCNC(=O)c1c(C)[nH]c(/C=C2\C(=O)Nc3ccc(F)cc32)c1C` the inhibition was 32% (enzyme activity, inhibitor; 10 µM).
With `Cc1cnc(NC2CCOCC2)nc1-n1cnc(C(=O)NC(CN)c2cc(F)cc(Cl)c2)c1` (stereo not shown) the remaining activity was 85% (enzyme activity, inhibitor, radiometric; 1 µM).
`CC(C)(O)[C@H]1CC[C@H](Nc2ccc3ncc(-c4cccc(C(F)(F)F)c4)n3n2)CC1` gave a remaining activity of 99% (enzyme activity, inhibitor; 1 µM).
For `COc1cc(Cl)c(C(=O)N[C@@H](CN[C@H]2CC[C@@H](N)CC2)Cc2ccc(C#N)cc2)cc1-c1ccc(CN[C@H](C)c2ccc(C)cc2)o1`, the remaining activity was 98% (enzyme activity, inhibitor; 1 µM).
